Reference: ChEMBL document CHEMBL1255501, “Heteroresistance of Cryptococcus gattii to fluconazole” (2010)
Activity calls are given as the source filed them.

Tests used:
Format in all cases: functional, organism-based
Conditions in all cases: Cryptococcus bacillisporus
[1] = system: Cryptococcus gattii species complex; test: Antimicrobial activity against fluconazole-resistant Cryptococcus gattii serotype B isolate B5763 at 64 ug/ml
Method in brief: (§1)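 Strains were grown overnight in YPD broth at 30°C, washed, serially diluted in sterile saline and spotted at 3 μl onto YPD agar alone or YPD agar containing a xenobiotic: rhizoxin 0.5 μg/ml, gliotoxin 3.2 μg/ml or trichostatin A 64 μg/ml. Growth was compared by spot test.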

[2] = system: Cryptococcus gattii species complex; test: Antimicrobial activity against fluconazole-resistant Cryptococcus gattii serotype B isolate B4506 at 64 ug/ml; method in brief: as §1
[3] = system: Cryptococcus gattii species complex; test: Antimicrobial activity against fluconazole-resistant Cryptococcus gattii serotype B isolate NIH184 at 64 ug/ml; method in brief: as §1
[4] = system: Cryptococcus gattii species complex; test: Antimicrobial activity against fluconazole-resistant Cryptococcus gattii serotype C isolate H00581-1941 at 64 ug/ml
[5] = system: Cryptococcus gattii species complex; test: Antimicrobial activity against fluconazole-resistant Cryptococcus gattii serotype C isolate NIH257 at 64 ug/ml
[6] = system: Cryptococcus gattii species complex; test: Antimicrobial activity against fluconazole-resistant Cryptococcus gattii serotype C isolate H0058-1-818 at 64 ug/ml
[7] = system: Cryptococcus gattii species complex; test: Antimicrobial activity against fluconazole-resistant Cryptococcus gattii serotype B isolate NIH535 at 64 ug/ml; method in brief: as §1
[8] = system: Cryptococcus gattii species complex; test: Antimicrobial activity against fluconazole-resistant Cryptococcus gattii serotype B isolate NIH412 at 64 ug/ml; method in brief: as §1
[9] = system: Cryptococcus gattii species complex; test: Antimicrobial activity against fluconazole-resistant Cryptococcus gattii serotype B isolate NIH771 at 64 ug/ml
[10] = system: Cryptococcus gattii species complex; test: Antimicrobial activity against fluconazole-resistant Cryptococcus gattii serotype B isolate B5788 at 64 ug/ml; method in brief: as §1
[11] = system: Cryptococcus gattii species complex; test: Antimicrobial activity against fluconazole-resistant Cryptococcus gattii serotype B isolate NIH189 at 64 ug/ml; method in brief: as §1
[12] = system: Cryptococcus deuterogattii; test: Antimicrobial activity against fluconazole-resistant Cryptococcus gattii serotype B isolate NIH444 at 64 ug/ml; method in brief: as §1
[13] = system: Cryptococcus gattii species complex; test: Antimicrobial activity against fluconazole-resistant Cryptococcus gattii serotype B isolate B3939 at 64 ug/ml; method in brief: as §1
[14] = system: Cryptococcus gattii species complex; test: Antimicrobial activity against fluconazole-resistant Cryptococcus gattii serotype C isolate NIH34 at 64 ug/ml
[15] = system: Cryptococcus gattii species complex; test: Antimicrobial activity against fluconazole-resistant Cryptococcus gattii serotype B isolate RB3 at 64 ug/ml
[16] = system: Cryptococcus gattii species complex; test: Antimicrobial activity against fluconazole-resistant Cryptococcus gattii serotype B isolate NIH198 at 64 ug/ml; method in brief: as §1
[17] = system: Cryptococcus gattii species complex; test: Antimicrobial activity against fluconazole-resistant Cryptococcus gattii serotype B isolate NIH754 at 64 ug/ml; method in brief: as §1
[18] = system: Cryptococcus gattii species complex; test: Antimicrobial activity against fluconazole-resistant Cryptococcus gattii serotype B isolate NIH200 at 64 ug/ml; method in brief: as §1
[19] = system: Cryptococcus gattii species complex; test: Antimicrobial activity against fluconazole-resistant Cryptococcus gattii serotype B isolate NIH409 at 64 ug/ml; method in brief: as §1
[20] = system: Cryptococcus gattii species complex; test: Antimicrobial activity against fluconazole-resistant Cryptococcus gattii serotype C isolate H0058-1-818 at 0.5 ug/ml
[21] = system: Cryptococcus gattii species complex; test: Antimicrobial activity against fluconazole-resistant Cryptococcus gattii serotype B isolate NIH412 at 0.5 ug/ml; method in brief: as §1
[22] = system: Cryptococcus gattii species complex; test: Antimicrobial activity against fluconazole-resistant Cryptococcus gattii serotype B isolate B5763 at 0.5 ug/ml; method in brief: as §1
[23] = system: Cryptococcus deuterogattii; test: Antimicrobial activity against fluconazole-resistant Cryptococcus gattii serotype B isolate NIH444 at 0.5 ug/ml; method in brief: as §1
[24] = system: Cryptococcus gattii species complex; test: Antimicrobial activity against fluconazole-resistant Cryptococcus gattii serotype B isolate NIH189 at 0.5 ug/ml; method in brief: as §1
[25] = system: Cryptococcus gattii species complex; test: Antimicrobial activity against fluconazole-resistant Cryptococcus gattii serotype B isolate NIH754 at 0.5 ug/ml; method in brief: as §1
[26] = system: Cryptococcus gattii species complex; test: Antimicrobial activity against fluconazole-resistant Cryptococcus gattii serotype B isolate NIH535 at 0.5 ug/ml; method in brief: as §1
[27] = system: Cryptococcus gattii species complex; test: Antimicrobial activity against fluconazole-resistant Cryptococcus gattii serotype C isolate NIH34 at 0.5 ug/ml
[28] = system: Cryptococcus gattii species complex; test: Antimicrobial activity against fluconazole-resistant Cryptococcus gattii serotype B isolate B3939 at 0.5 ug/ml; method in brief: as §1
[29] = system: Cryptococcus gattii species complex; test: Antimicrobial activity against fluconazole-resistant Cryptococcus gattii serotype C isolate H00581-1941 at 0.5 ug/ml
[30] = system: Cryptococcus gattii species complex; test: Antimicrobial activity against fluconazole-resistant Cryptococcus gattii serotype B isolate NIH771 at 0.5 ug/ml; method in brief: as §1
[31] = system: Cryptococcus gattii species complex; test: Antimicrobial activity against fluconazole-resistant Cryptococcus gattii serotype B isolate NIH200 at 0.5 ug/ml; method in brief: as §1
[32] = system: Cryptococcus gattii species complex; test: Antimicrobial activity against fluconazole-resistant Cryptococcus gattii serotype B isolate B5788 at 0.5 ug/ml; method in brief: as §1
[33] = system: Cryptococcus gattii species complex; test: Antimicrobial activity against fluconazole-resistant Cryptococcus gattii serotype C isolate NIH257 at 0.5 ug/ml
[34] = system: Cryptococcus gattii species complex; test: Antimicrobial activity against fluconazole-resistant Cryptococcus gattii serotype B isolate NIH198 at 0.5 ug/ml; method in brief: as §1
[35] = system: Cryptococcus gattii species complex; test: Antimicrobial activity against fluconazole-resistant Cryptococcus gattii serotype B isolate RB3 at 0.5 ug/ml
[36] = system: Cryptococcus gattii species complex; test: Antimicrobial activity against fluconazole-resistant Cryptococcus gattii serotype B isolate NIH409 at 0.5 ug/ml; method in brief: as §1
[37] = system: Cryptococcus gattii species complex; test: Antimicrobial activity against fluconazole-resistant Cryptococcus gattii serotype B isolate NIH184 at 0.5 ug/ml; method in brief: as §1
[38] = system: Cryptococcus gattii species complex; test: Antimicrobial activity against fluconazole-resistant Cryptococcus gattii serotype B isolate B4506 at 0.5 ug/ml; method in brief: as §1
[39] = system: Cryptococcus gattii species complex; test: Antimicrobial activity against fluconazole-resistant Cryptococcus gattii serotype B isolate B5788 at 3.2 ug/ml; method in brief: as §1
[40] = system: Cryptococcus gattii species complex; test: Antimicrobial activity against fluconazole-resistant Cryptococcus gattii serotype B isolate RB3 at 3.2 ug/ml
[41] = system: Cryptococcus gattii species complex; test: Antimicrobial activity against fluconazole-resistant Cryptococcus gattii serotype B isolate NIH771 at 3.2 ug/ml
[42] = system: Cryptococcus gattii species complex; test: Antimicrobial activity against fluconazole-resistant Cryptococcus gattii serotype B isolate B5763 at 3.2 ug/ml; method in brief: as §1
[43] = system: Cryptococcus gattii species complex; test: Antimicrobial activity against fluconazole-resistant Cryptococcus gattii serotype C isolate H00581-1941 at 3.2 ug/ml
[44] = system: Cryptococcus gattii species complex; test: Antimicrobial activity against fluconazole-resistant Cryptococcus gattii serotype B isolate NIH535 at 3.2 ug/ml; method in brief: as §1
[45] = system: Cryptococcus gattii species complex; test: Antimicrobial activity against fluconazole-resistant Cryptococcus gattii serotype C isolate NIH34 at 3.2 ug/ml
[46] = system: Cryptococcus gattii species complex; test: Antimicrobial activity against fluconazole-resistant Cryptococcus gattii serotype B isolate NIH189 at 3.2 ug/ml; method in brief: as §1
[47] = system: Cryptococcus gattii species complex; test: Antimicrobial activity against fluconazole-resistant Cryptococcus gattii serotype B isolate NIH409 at 3.2 ug/ml; method in brief: as §1
[48] = system: Cryptococcus gattii species complex; test: Antimicrobial activity against fluconazole-resistant Cryptococcus gattii serotype B isolate NIH412 at 3.2 ug/ml; method in brief: as §1
[49] = system: Cryptococcus gattii species complex; test: Antimicrobial activity against fluconazole-resistant Cryptococcus gattii serotype B isolate NIH184 at 3.2 ug/ml; method in brief: as §1
[50] = system: Cryptococcus gattii species complex; test: Antimicrobial activity against fluconazole-resistant Cryptococcus gattii serotype B isolate NIH200 at 3.2 ug/ml; method in brief: as §1
[51] = system: Cryptococcus gattii species complex; test: Antimicrobial activity against fluconazole-resistant Cryptococcus gattii serotype C isolate H0058-1-818 at 3.2 ug/ml
[52] = system: Cryptococcus deuterogattii; test: Antimicrobial activity against fluconazole-resistant Cryptococcus gattii serotype B isolate NIH444 at 3.2 ug/ml; method in brief: as §1
[53] = system: Cryptococcus gattii species complex; test: Antimicrobial activity against fluconazole-resistant Cryptococcus gattii serotype B isolate B3939 at 3.2 ug/ml; method in brief: as §1
[54] = system: Cryptococcus gattii species complex; test: Antimicrobial activity against fluconazole-resistant Cryptococcus gattii serotype B isolate NIH198 at 3.2 ug/ml; method in brief: as §1
[55] = system: Cryptococcus gattii species complex; test: Antimicrobial activity against fluconazole-resistant Cryptococcus gattii serotype B isolate B4506 at 3.2 ug/ml; method in brief: as §1
[56] = system: Cryptococcus gattii species complex; test: Antimicrobial activity against fluconazole-resistant Cryptococcus gattii serotype B isolate NIH754 at 3.2 ug/ml; method in brief: as §1
[57] = system: Cryptococcus gattii species complex; test: Antimicrobial activity against fluconazole-resistant Cryptococcus gattii serotype C isolate NIH257 at 3.2 ug/ml

Measured: Activity

CC(/C=C/C(=O)NO)=C\[C@@H](C)C(=O)c1ccc(N(C)C)cc1
inactive: [1] | [2] | [3] | [4] | [5] | [6] | [7] | [8] | [9] | [10] | [11] | [12] | [13] | [14] | [15] | [16] | [17] | [18] | [19]

CO[C@@H](/C(C)=C/C=C/C(C)=C/c1coc(C)n1)[C@@H](C)[C@@H]1C[C@H](O)[C@@]2(C)O[C@@H]2/C=C/[C@@H](C)[C@H]2C[C@H](CC(=O)O2)C[C@@H]2O[C@H]2C(=O)O1
inactive: [20] | [21] | [22] | [23] | [24] | [25] | [26] | [27] | [28] | [29] | [30] | [31] | [32] | [33] | [34] | [35] | [36] | [37] | [38]

CN1C(=O)[C@]23CC4=CC=C[C@H](O)[C@H]4N2C(=O)[C@@]1(CO)SS3
inactive: [39] | [40] | [41] | [42] | [43] | [44] | [45] | [46] | [47] | [48] | [49] | [50] | [51] | [52] | [53] | [54] | [55] | [56] | [57]
